Bioassay records: PubChem, The Scripps Research Institute Molecular Screening Center
PRMT1 FP inh = inhibitors of human PRMT1; hit rate 1.3% among 370,000; AID 652257; inhibition, % at 2.79 µM; recombinant PRMT1, activity-based probe fluorescence polarization; Q99873;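 active = inhibition above about 21% made by adding two undisclosed values, limit read from the data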
Fh CTSL1 inh = cathepsin L1 inhibition, PFM18AAP counter-screen | recombinant F. hepatica cathepsin L1, Z-Leu-Arg-MCA fluorescence | inhibition, % at 5.96 µM | hit rate 0.49% among 300,000 | AID 1906;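 active = inhibition above the mean of all tested compounds plus 3 SD, set per screening campaign, cut at about 17% in these data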;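 note: 0% = plate median of test compound wells and 100% = 1 µM Z-Phe-Ala-diazomethylketone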
PAD4 FP inh = blocks human protein arginine deiminase 4 | hit rate 0.41% among 330,000 | inhibition, % at 6.36 µM | Q9UM07 | recombinant PAD4, RCA probe fluorescence polarization | AID 485272;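 active = percent inhibition above a cutoff equal to the mean of all tested compounds plus 3 SD, cut at about 15% in these data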;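 note: 0% = PAD4 with RCA probe and DMSO and 100% = probe without PAD4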
TDP2 absorb = TDP2 (human) inhibition, absorbance primary screen; O95551; recombinant TDP2, T5PNP hydrolysis, p-nitrophenol absorbance 415 nm; inhibition, % at 12.8 µM; hit rate 0.34% among 370,000;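 active = inhibition above the mean of all tested compounds plus 3 SD, set per campaign, cut at about 25% in these data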;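 note: 0% = DMSO with enzyme and 100% = buffer with substrate but no TDP2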
Target sequence (O95551 whole entry, looked up): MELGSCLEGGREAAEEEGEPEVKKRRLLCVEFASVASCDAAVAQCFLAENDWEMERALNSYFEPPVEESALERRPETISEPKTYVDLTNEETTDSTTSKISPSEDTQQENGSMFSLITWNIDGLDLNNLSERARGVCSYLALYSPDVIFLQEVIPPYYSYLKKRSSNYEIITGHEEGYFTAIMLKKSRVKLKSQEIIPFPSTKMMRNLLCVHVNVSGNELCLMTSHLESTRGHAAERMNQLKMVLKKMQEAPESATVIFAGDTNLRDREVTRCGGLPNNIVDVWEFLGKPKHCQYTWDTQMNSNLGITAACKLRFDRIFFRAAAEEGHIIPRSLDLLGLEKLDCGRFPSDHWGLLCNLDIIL
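Test system: Human TDP2 enzyme | Reagent: 5 mM T5PNP | Compound dosing: 12.8 µM single point, 1% DMSO | Incubation: Enzyme reaction with compound for 2 h at 37 °C | Technique: p-Nitrophenol epi absorbance | Read-out: % inhibition relative to enzyme-containing and enzyme-free wells | Benchmarks: High control without enzyme, low control DMSO plus TDP2 | Replicates: Singlicate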
GSTO1 counter = GSTO1 inhibition, counter-screen for RBBP9 inhibitors; inhibition, % at 5.96 µM; P78417; hit rate 1.1% among 300,000; AID 1974; recombinant GSTO1, activity-based probe fluorescence polarization;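 active = inhibition above the campaign mean inhibition plus 3 SD, cut at about 35% in these data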;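 note: 0% = GSTO1-1 with DMSO and 100% = wells lacking GSTO1-1 enzyme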
Target sequence (P78417 whole entry, looked up): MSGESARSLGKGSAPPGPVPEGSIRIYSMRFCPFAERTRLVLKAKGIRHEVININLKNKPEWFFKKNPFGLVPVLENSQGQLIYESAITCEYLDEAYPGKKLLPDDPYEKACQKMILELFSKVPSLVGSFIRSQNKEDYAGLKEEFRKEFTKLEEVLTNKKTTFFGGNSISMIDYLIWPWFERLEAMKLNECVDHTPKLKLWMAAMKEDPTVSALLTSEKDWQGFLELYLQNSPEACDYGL
* hit, by the source's call; . = not tested or not shown. Most compounds without a hit are left out; they make up all but 2.5% or so of the library.

SMILES | PRMT1 FP inh | Fh CTSL1 inh | PAD4 FP inh | TDP2 absorb | GSTO1 counter
CC1=C(C(=O)O)N2C(=O)C(NC(=O)c3ccccc3Cl)C2SC1 (stereo unspecified) | 8.4 | -0.1 | -3.9 | 2.4 | -1.6
O=C(CSc1nnc(-c2ccccn2)n1-c1ccc(Cl)cc1)Nc1ccc(S(=O)(=O)Nc2nccs2)cc1 | 0.0 | . | . | -8.8 | .
COc1ccc(Nc2ccc(OC)cc2)cc1 | 5.9 | -1.5 | 1.0 | 1.0 | 36.0*
COc1ccc(C)cc1NC(=O)C(OC(=O)CNC(=O)c1cccc(F)c1)c1ccccc1 (stereo unspecified) | 2.4 | 29.1* | 0.9 | 11.5 | 0.0
CCOC(=O)C1=C(N)n2c(s/c(=C\c3ccco3)c2=O)=C(C(=O)OCC)C1c1ccco1 (stereo unspecified) | . | 0.1 | 1.6 | . | 16.8
CC(=O)c1c(C)cc(C)c(CSc2nnc(-c3ccco3)o2)c1C | -0.7 | 3.9 | 2.7 | 3.1 | 35.2*
O=C(NC1CC1)c1ccc2c(c1)S(=O)(=O)c1cc(Cl)ccc1C2=O | 1.0 | . | 19.9* | 4.8 | .
CSc1ccc(C2Nc3cccc4cccc(c34)N2)cc1 | 8.0 | -4.1 | -5.0 | 15.2 | 12.4
CC(C)c1onc(C(=O)NC2CCCCC2)c1[N+](=O)[O-] | -1.5 | 10.7 | 5.7 | 6.2 | 36.9*
O=C(C1CCC(C(=O)N2CCc3ccccc32)CC1)N1CCc2ccccc21 (stereo unspecified) | 0.7 | 0.6 | 1.3 | -9.2 | 2.6
O/N=C1\CCC\C1=C/c1ccco1 | 2.4 | -0.5 | -1.0 | -7.9 | 6.5
CCC(C)NC(=S)NNC(=O)c1ccncc1 (stereo unspecified) | 0.3 | 20.2* | 0.3 | 7.3 | -20.7
Cc1ccc(C)n1Cc1ccc(C(=O)O)cc1 | . | -6.0 | 6.8 | . | 58.5*
COc1ccc(OC)c(NC(=O)CCCc2ccccc2)c1 | 22.0* | -0.7 | 1.6 | -4.7 | 4.7
CCN(CC)S(=O)(=O)c1ccc(C(=O)NCc2n[nH]c(=S)n2-c2ccccc2OC)cc1 | -0.5 | -0.3 | -0.5 | 3.1 | 4.9
CCC(C)(C)n1nnnc1C(c1ccc(O)c(OC)c1)N1CCc2ccccc2C1 (stereo unspecified) | 23.2* | -1.5 | 2.8 | 0.0 | 5.9
O=c1c2cc(N3CCOCC3)ccc2[nH]c(=S)n1Cc1cccc(Cl)c1 | -2.8 | 4.2 | 2.8 | -6.0 | 17.9
COc1ccc(-c2nc(=S)[nH][nH]2)cc1OC | 12.9 | -1.9 | 4.8 | -1.6 | 5.2
CCOC(=O)c1c(C)[nH]c(C)c1C(=O)COC(=O)c1ccc(OC)c(OC)c1 | 3.1 | -0.5 | -3.5 | 9.0 | 35.3*
O=C(O)CC(C(=O)O)N1C(=O)/C(=C/C=C/c2ccco2)SC1=S (stereo unspecified) | 54.0* | 1.0 | -4.1 | 10.7 | 36.7*
c1cc2c3c(cccc3c1)NC(c1ccc3c(c1)OCO3)N2 | 1.9 | -1.2 | -5.5 | 6.7 | 35.5*
Nc1cc(=O)[nH]c(SCC(=O)Nc2ccc(S(=O)(=O)N3CCOCC3)cc2)n1 | 18.5 | -0.1 | -2.9 | -16.4 | 1.0
COc1ccccc1NC(=S)N(CCc1ccc(OC)c(OC)c1)Cc1ccccn1 | 1.9 | 17.6* | 4.2 | -12.4 | 9.5
Cc1ccc(-c2c(C(=O)NC3CCCC3)oc(=O)c3ccccc23)cc1 | -6.8 | . | . | -11.9 | .
Cc1ccc(CN2CCN(/N=C/c3ccc(O)c(O)c3)CC2)cc1 | 1.2 | 1.2 | 6.7 | -9.5 | 35.9*
SMILES | PRMT1 FP inh | Fh CTSL1 inh | PAD4 FP inh | TDP2 absorb | GSTO1 counter
Cc1cc(C)c(S(=O)(=O)NCCSCc2ccco2)c(C)c1 | 24.1* | . | 0.2 | -4.5 | .
COc1cccc(NC(=O)CSc2nc(O)c(C)c(=O)n2-c2ccc(C)cc2)c1 | 24.5* | 2.0 | 0.5 | 4.3 | 4.6
NS(=O)(=O)c1ccc(CNC(=O)/C=C/c2ccco2)cc1 | 18.2 | 2.0 | 0.2 | 10.4 | 6.1
C[n+]1cc(C(O)(c2ccccc2)c2ccccc2)n2ccccc21 | -0.5 | . | . | -3.8 | .
CCOC(=O)C1=CC[C@@H](c2ccccc2)N(S(=O)(=O)c2ccc(C)cc2)[C@H]1c1ccc(C#N)cc1 | -5.1 | . | . | -8.6 | .
CC(=O)Nc1cc(OC(C)=O)c2nonc2c1OC(C)=O | 59.3* | 110.2* | 82.6* | 98.2* | 89.3*
C/C=C\C=C/C(=O)Nc1cccc(C2=NOC3(C2)C[C@@H](C(N)=O)N(C(=O)[C@H]2CCC(=O)N2)C3)c1 (stereo partly specified) | . | 19.8* | -7.0 | . | -2.8
Oc1ccccc1-c1cc(-c2ccco2)[nH]n1 | 23.1* | -2.9 | -10.8 | -3.9 | 2.7
CCn1c(CCNC(=O)c2cccs2)nnc1SCC(=O)c1ccc(OC)cc1 | 22.4* | 1.6 | -12.5 | -7.7 | 3.6
C=C[C@]1(C)C=C2CC[C@H]3[C@@](C)(CCC[C@@]3(C)C(=O)O)[C@@H]2CC1 | . | . | 3.1 | . | .
CCOC(=O)c1ccc(NC(=O)Cn2ncc(Cl)c(Cl)c2=O)cc1 | 24.5* | -1.3 | -6.4 | -2.7 | 4.0
Cc1c(NC(=O)C(C)Sc2nccn2C)c(=O)n(-c2ccccc2)n1C (stereo unspecified) | -2.4 | . | -0.7 | -7.5 | .
O=C(COC(=O)CNC(=O)c1ccc(Cl)cc1Cl)Nc1ccc(N2CCOCC2)cc1 | 3.0 | 17.3* | -4.2 | -1.2 | 10.2
Cc1ccc2nc(N(CCCN(C)C)C(=O)c3ccc(S(=O)(=O)N4CCc5ccccc5C4)cc3)sc2c1 | -1.2 | 3.1 | -2.4 | 1.2 | -0.7
N#CCc1c(C#N)c(N)nc(N2CCCC(CO)C2)c1C#N (stereo unspecified) | 23.1* | 3.1 | -5.6 | 2.2 | 3.4
CN(C)c1ccc(Cl)cc1N | 0.2 | -2.5 | 3.2 | 1.4 | 10.7
COc1ccc(F)cc1-c1cc(C(C)=O)c2n(c1=O)CCC2 | -2.2 | . | . | 2.2 | .
Cc1nc2ccc(S(=O)(=O)NCC(=O)NCc3cccs3)cc2s1 | 2.2 | . | . | 5.3 | .
CC(C)(C)NC(=O)NC(=O)CSc1nnc(COc2ccccc2Cl)o1 | 2.8 | -1.1 | 0.4 | -14.2 | 35.9*
O=C(CSc1nnc(-c2ccccc2)n1-c1ccc(Cl)cc1)Nc1ccc(OCc2ccccc2)cc1 | 1.4 | . | . | -1.2 | .
COc1ccc(S(=O)(=O)NC2CCN(C#N)CC2)cc1 | -4.2 | . | . | 1.4 | .
COc1ccc(C(=O)CC(c2ccccc2)S(=O)(=O)c2ccc(C)cc2)cc1 (stereo unspecified) | . | -2.6 | -1.2 | . | 0.8
COC(=O)[C@]12C[C@H](CC(=O)NCCCN3CCCC3=O)C(=O)N(Cc3ccco3)C1=C[C@H](C(C)C)O[C@@H]2C1CC1 | -4.2 | . | . | 8.9 | .
COc1cccc(/C=C2\N=C(C3CCCCC3)OC2=O)c1OC | -5.9 | 19.8* | 3.5 | 7.4 | 4.0
Cc1ccc(-c2cc(C(=O)OCC(=O)N(C)c3c(N)n(Cc4ccccc4)c(=O)[nH]c3=O)c3ccccc3n2)o1 | 23.9* | 2.5 | -5.3 | -1.6 | -2.7
CCN(CC)S(=O)(=O)c1ccc(C)c(C(=O)Oc2cccc(-c3cnc4ccccc4n3)c2)c1 | -1.5 | -1.3 | 0.1 | 2.3 | 0.0
